The values below come from ChEMBL document CHEMBL4043178, “Synthesis and evaluation of analogs of 5'-(((Z)-4-amino-2-butenyl)methylamino)-5'-deoxyadenosine (MDL 73811, or AbeAdo) - An inhibitor of S-adenosylmethionine decarboxylase with antitrypanosomal activity” (Bioorg Med Chem, 2017).

As a reminder, the half-life is the time in which the quantity being followed falls by half. By IC50 is commonly meant the concentration at which inhibition is half-maximal.

One data set relates to Trypanosoma brucei. The data set is described as follows: Antitrypanosomal activity against Trypanosoma brucei Lister 427 bloodstream forms assessed as inhibition of parasite growth at 25 uM incubated for 48 hrs by ATP-bioluminescence cell viability assay. The conditions noted are these: Lister 427, 48 h, read-out: GI. It counts as functional. Put shortly: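 Bloodstream-form Lister 427 cells grown in HMI-19, seeded at 3000 cells/mL; compound added as 100-fold intermediate dilution, final DMSO 0.1%. After 48 h culture, viability read by CellTiter-Glo ATP-bioluminescence. Tested 0.0038–25 µM in 3-fold steps, triplicate; no-cell and DMSO-only controls (0% and 100% viability) per plate; value is percent inhibition at 25 µM.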

Data set [1] is described as follows: Half life in human pooled liver microsomes at 1 uM in presence of NADPH by LC/MS/MS method. Particulars: pooled liver microsomes. The format is ADME, microsome.
The nature of data set [2]: Half life in mouse pooled liver microsomes at 1 uM in presence of NADPH by LC/MS/MS method. The format is ADME, microsome. The conditions noted are these: pooled liver microsomes.
Data set [3] can be described thus: Inhibition of Trypanosoma brucei AdoMetDC pre-incubated for 30 mins before AdoMet substrate addition by RapidFire-mass spectrometry.

As for `CC(=O)Oc1cc(C)cc(C)c1C(C)(C)CC(=O)NC/C=C\CN(C)C[C@H]1O[C@@H](n2cnc3c(N)ncnc32)[C@@H]2OC(C)(C)O[C@@H]21`, the inhibition of growth at 25 µM with Trypanosoma brucei came to 44%. For the same molecule, the half-life at 1 µM in data set [1] and in data set [2] was at most 2.5 min throughout. Further, in data set [3], the half-inhibitory concentration (IC50) was over 50 µM.
